High-throughput results as filed in PubChem BioAssay.
Rows were chosen to be rich in hits. Some 2.9% of all compounds tested hit in one or more screens of this group.
ATG4B inhibitor: inhibitors of human ATG4B cysteine protease. Q9Y4P1. ATG4B cleavage of LC3-PLA2, NBD-HPC fluorescence, 1 h. inhibition, % at 8.33 µM. 340,000 compounds, 0.51% hits. AID 504462; in the data active = inhibition above about 40%
PRMT1 inh: inhibitors of human PRMT1; Q99873; recombinant PRMT1, activity-based probe fluorescence polarization; inhibition, % at 2.79 µM; 370,000 compounds, 1.3% hits; AID 652257;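 active = inhibition above about 21% made by adding two undisclosed values, limit read from the data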
Target sequence (Q99873 whole entry, looked up): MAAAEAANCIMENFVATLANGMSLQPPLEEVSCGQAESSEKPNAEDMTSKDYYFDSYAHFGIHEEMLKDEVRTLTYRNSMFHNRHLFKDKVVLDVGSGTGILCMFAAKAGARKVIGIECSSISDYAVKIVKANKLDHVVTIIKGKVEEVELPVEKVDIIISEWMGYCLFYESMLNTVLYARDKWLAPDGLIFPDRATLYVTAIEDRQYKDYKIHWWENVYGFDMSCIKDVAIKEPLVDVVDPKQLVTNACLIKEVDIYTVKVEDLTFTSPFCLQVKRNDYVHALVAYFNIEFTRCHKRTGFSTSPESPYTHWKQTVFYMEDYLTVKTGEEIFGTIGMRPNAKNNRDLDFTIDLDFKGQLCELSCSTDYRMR
TCR-CD3 inh: inhibitors of human TCR-CD3 interaction; TAMRA-labeled TCR probe fluorescence, biochemical; inhibition, % at 9.4 µM; 360,000 compounds, 0.37% hits; AID 651800; in the data active = inhibition above about 19%;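 note: recombinant mutant TCR 2C K166C tagged with TAMRA read by polarization; 0% = receptor in buffer alone and 100% = receptor with positive control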
HTRA1 inh: blocks human HTRA1 serine peptidase; inhibition, % at 5.96 µM; recombinant HTRA1, FP-rhodamine activity-based probe, fluorescence polarization; 340,000 compounds, 0.5% hits; in the data active = inhibition above about 36%;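 note: 0% = enzyme with DMSO and 100% = wells lacking enzyme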
SIAE inh: human SIAE inhibition, primary screen; Q9HAT2; SIAE FP-Rh probe binding, fluorescence polarization; inhibition, % at 9.66 µM; 370,000 compounds, 0.69% hits; AID 1053197;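 active = inhibition above a cutoff: mean of compounds within the control limits plus 3 SD of those, cut at about 17% in these data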;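 note: 0% = plate median of compound wells and 100% = probe without SIAE protein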
mABHD4 FP: inhibits mouse alpha/beta hydrolase domain 4. Q8VD66. purified mABHD4, FP-Rh probe fluorescence polarization. inhibition, % at 8.92 µM. 370,000 compounds, 0.54% hits. AID 720543;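 active = inhibition exceeding the mean over every tested compound plus 3 SD, cut at about 30% in these data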;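 note: 0% = plate median of compound wells and 100% = S159A mutant with DMSO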
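Test system: mABHD4 protein; Read-out basis: % inhibition; Incubation: 45 min + 60 min at 25 °C; Repeats: single replicate; Technique: fluorescence polarization with parallel and perpendicular emission, 525/598 nm; Compound: 8.92 µM, single dose; Benchmarks: full inhibition S159A mutant plus DMSO, zero as sample-well median.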
ABHD4 confirm: ABHD4 (mouse) inhibition, FP confirmation; shares compounds with mABHD4 FP; purified mABHD4, FP-Rh probe fluorescence polarization; inhibition, % at 8.92 µM; 1,800 compounds, 55% hits; AID 720658;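 active = mean inhibition across replicates above the hit cutoff set in the primary screen, cut at about 30% in these data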;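 note: 0% = wild-type ABHD4 with DMSO and 100% = catalytically dead S159A mutant with DMSO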
* = called active by the depositor; / = not tested or not shown.

SMILES	ATG4B inhibitor	PRMT1 inh	TCR-CD3 inh	HTRA1 inh	SIAE inh	mABHD4 FP	ABHD4 confirm
CCOc1ccc2[nH]c3c(N4CCc5ccccc5C4)ncnc3c2c1	39	-6	-3	/	16	35*	53*
COC(=O)C1=C(C)N(Cc2ccc(C(F)(F)F)cc2)C(=NCc2ccc(C(F)(F)F)cc2)NC1c1ccccc1 (configuration not stated)	/	2	4	/	-4	16	/
COc1ccc(OC)c(S(=O)(=O)N2CCCCC2C(=O)N2CCN(CCO)CC2)c1 (configuration not stated)	/	4	/	/	4	3	/
O=c1c2ccccc2[nH]c2ccc(O)cc12	-1	11	11	19	11	41*	26
CCOC(=O)[C@H](Cc1ccccc1)NC(=O)[C@H]1C[C@@]2(N3CCCCC3)c3ccccc3N(C(=O)OC(C)(C)C)[C@H]2N1C(=O)OC(C)(C)C	/	3	/	/	5	-6	/
Cc1ccc(NC(=S)N2CCN(Cc3ccccc3)CC2)cc1	-11	-2	2	0	1	5	/
Fc1ccccc1CSc1nnc(-c2ccccc2)o1	29	-2	-4	-14	2	-5	/
CCN(C(=O)c1ccc(S(C)(=O)=O)cc1)C12CC3CC(CC(C3)C1)C2	-15	-3	4	1	-3	93*	-37
O=C(CNc1cccc2ccccc12)N/N=C/c1ccc(C(=O)O)cc1	-2	3	-1	4	9	30*	21
Cc1ccc(Cn2cc(CN(C3CC3)S(=O)(=O)c3ccccc3Br)nn2)cc1	/	-3	/	/	-3	-3	/
CCCCCCCCN1C(=O)[C@@H](CC(=O)NCc2ccccc2)C[C@@]2(C(=O)OC)C1=C[C@H](COCc1ccccc1)O[C@@H]2C	/	3	/	/	0	2	/
O=[N+]([O-])c1ccc(C=NNc2ccc(S(=O)(=O)O)cc2)cc1	-6	2	4	11	1	33*	50*
COC(=O)[C@]12C[C@H](CC(=O)NCc3cccs3)C(=O)N(Cc3ccccc3)C1=C[C@H](COCc1ccccc1)O[C@@H]2C	/	4	/	/	-5	2	/
Nc1cc2c(cc1Br)[nH]c(=O)c1ccccc12	-6	3	1	28	-3	31*	31*
c1ccc(Sc2ccncc2)cc1	/	-3	3	2	-6	0	/
O=c1c2cc3cc4c(cc3nc2ncn1Cc1cccnc1)OCO4	/	-1	/	/	4	2	/
CC1=NN(c2nc(-c3ccccc3)cs2)C(=O)C1	-7	6	-1	11	11	49*	146*
N#CCC(=O)N/N=C/c1cn(Cc2ccc(Cl)c(Cl)c2)c2ccccc12	-4	0	2	-4	-9	1	/
O=C(COC(=O)c1ccccc1)Nc1ncc([N+](=O)[O-])s1	20	25*	9	11	-9	39*	41*
CC(C)(C)c1ccc(CNc2nc(-c3ccccn3)nnc2-c2ccccc2)cc1	/	6	/	/	-10	22	/
Nc1c(Cl)ncnc1N/N=C/c1ccccn1	-2	7	3	/	7	54*	54*
COc1ccc(CC(=O)Nc2nccs2)cc1OC	2	1	0	2	5	0	/
CC(=O)N=c1sc2nc3ccccc3nc2n1N(C(C)=O)C(C)=O	6	8	17	5	2	35*	3
Cc1ccc(S(=O)(=O)N2[C@@H](c3ccccc3F)C(C(=O)O)=CC[C@H]2c2ccc(C(C)C)cc2)cc1	-2	-2	-1	-53	-1	33*	27
O=C(N[C@H](C(=O)N1CCC[C@H]1C(=O)NC1CCCC1)c1ccccc1)c1ccc(Cl)c(Cl)c1	/	0	-1	/	1	-10	/
SMILES	ATG4B inhibitor	PRMT1 inh	TCR-CD3 inh	HTRA1 inh	SIAE inh	mABHD4 FP	ABHD4 confirm
C/C(=N\Nc1nc2ccccc2[nH]1)c1ccc(Cl)s1	1	-1	2	11	11	31*	23
Cc1ccc(S(=O)(=O)Nc2nc3ccc(N)cc3s2)cc1	-5	7	0	14	5	49*	26
Nc1ccc2c(c1)C(=O)c1ccc(N)cc1-2	-12	5	5	16	3	30*	37*
C#CCN1CC(N2CCN(CCO)CC2)CS1(=O)=O (configuration not stated)	/	1	/	/	-2	7	/
CCCCCCCCNS(=O)(=O)CC1NCc2ccc(C)cc21 (configuration not stated)	/	1	/	/	4	-7	/
NS(=O)(=O)c1cccc(NC(=S)NC(=O)c2cccc([N+](=O)[O-])c2)c1	-1	2	-4	3	12	-3	/
C/C(=N\Nc1nc2ccccc2[nH]1)c1ccc(N2CCOCC2)cc1	5	0	-1	12	4	33*	30*
COc1cccc(CNS(=O)(=O)c2c(C)nc3sccn3c2=O)c1	6	4	5	4	0	65*	-3
CCC(=O)C1CCCN(C(=O)c2ccc(OC3CCN(C(=O)c4cccnc4)CC3)cc2)C1 (configuration not stated)	-5	2	-3	6	10	6	/
COc1cc(/C=N/NC(=O)C(Cc2c[nH]c3ccccc23)NC(=O)OCc2ccccc2)cc([N+](=O)[O-])c1O (configuration not stated)	18	18	0	30	64*	45*	92*
Cc1ccc(CN2CCCCC(NC(=O)c3ccc4ccccc4c3)C2=O)cc1 (configuration not stated)	/	-2	/	/	6	0	/
Nn1c(SCC(=O)Nc2nccs2)nnc1-c1cc(-c2ccc(Cl)cc2)n[nH]1	/	-5	/	/	4	-4	/
CC(C)C[C@@H]1CN=C(N)N1C[C@@H]1CCCN1C[C@@H](C(C)C)N1C[C@@H](Cc2ccccc2)N(CCc2ccc(Cl)c(Cl)c2)C1=N	8	0	4	1	6	34*	22
C=CC[C@]1(c2ccccc2)C(=O)N2C[C@H]3CON(C)[C@H]3C[C@H]2c2ccccc21	/	2	2	/	1	0	/
O=S(=O)(O)c1cccc2cccc(Nc3ccccc3)c12	1	25*	7	14	8	61*	23
O=S1(=O)c2ccc(N3CC[C@H](O)C3)cc2O[C@H]2CCN1C2	/	3	/	/	1	8	/
CC(=O)N1CCC(=NNc2nc3ccccc3[nH]2)CC1	3	2	-3	/	9	30*	7
O=C(COc1ccccc1)N=C1SC2CS(=O)(=O)CC2N1CCc1ccccc1 (configuration not stated)	-14	2	-4	4	-3	2	/
Cc1ccc(NC(=O)CN2C(=O)CCSc3ccccc32)cc1C	/	2	/	/	-1	4	/
NNc1nc2c(Cl)ccc(Cl)c2s1	-6	0	7	8	10	39*	48*
CCN(CC)c1c(C)nc2ccc(C(=O)Nc3cc(-c4ccccc4)ccc3OC)cn12	/	1	-6	/	-1	53*	59*
